# The source made the active and inactive calls. No cut-off for these calls is given here.
# Tests used:
# [1] = molecular target: Somatostatin receptor type 4 (Homo sapiens, UniProt P31391); assay: Displacement of [125I]-[Leu8, DTrp22, Tyr25]SRIF28 from human sst4 receptor expressed in chinese hamster CCL39 cells by autoradiography; format: cell-based
# [2] = molecular target: T1, Somatostatin receptor type 2 (Homo sapiens, UniProt P30874); assay: Displacement of [125I]-[Leu8, DTrp22, Tyr25]SRIF28 from human sst2 receptor expressed in chinese hamster CCL39 cells by autoradiography; format: cell-based
# T1 sequence (P30874 whole entry): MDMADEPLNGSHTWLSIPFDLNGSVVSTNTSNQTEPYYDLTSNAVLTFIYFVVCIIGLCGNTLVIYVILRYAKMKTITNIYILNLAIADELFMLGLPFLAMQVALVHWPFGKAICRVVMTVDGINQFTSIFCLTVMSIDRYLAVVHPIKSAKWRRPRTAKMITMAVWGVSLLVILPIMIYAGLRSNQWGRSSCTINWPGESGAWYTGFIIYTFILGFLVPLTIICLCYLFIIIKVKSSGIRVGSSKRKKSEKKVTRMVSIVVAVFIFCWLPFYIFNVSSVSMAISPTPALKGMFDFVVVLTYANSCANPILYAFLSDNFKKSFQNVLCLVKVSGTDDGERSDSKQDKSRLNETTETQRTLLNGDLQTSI
# [3] = molecular target: Somatostatin receptor type 1 (Homo sapiens, UniProt P30872); assay: Displacement of [125I]-[Leu8, DTrp22, Tyr25]SRIF28 from human sst1 receptor expressed in CHOK1 cells by autoradiography; format: cell-based, CHO-K1
# Somatostatin receptor type 1, sequence (P30872 whole entry): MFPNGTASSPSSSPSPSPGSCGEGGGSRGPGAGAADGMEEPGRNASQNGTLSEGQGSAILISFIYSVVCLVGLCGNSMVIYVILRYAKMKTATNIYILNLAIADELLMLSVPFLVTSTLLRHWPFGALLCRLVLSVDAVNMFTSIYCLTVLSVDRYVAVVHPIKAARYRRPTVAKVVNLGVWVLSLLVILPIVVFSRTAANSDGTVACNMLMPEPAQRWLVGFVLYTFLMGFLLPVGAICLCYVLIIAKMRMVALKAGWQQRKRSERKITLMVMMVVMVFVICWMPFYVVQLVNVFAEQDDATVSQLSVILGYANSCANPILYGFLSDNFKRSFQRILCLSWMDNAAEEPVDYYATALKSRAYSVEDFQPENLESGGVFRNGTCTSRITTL
# [4] = molecular target: Somatostatin receptor type 5 (Homo sapiens, UniProt P35346); assay: Displacement of [125I]-[Leu8, DTrp22, Tyr25]SRIF28 from human sst5 receptor expressed in CHOK1 cells by autoradiography; format: cell-based, CHO-K1
# Somatostatin receptor type 5, sequence (P35346 whole entry): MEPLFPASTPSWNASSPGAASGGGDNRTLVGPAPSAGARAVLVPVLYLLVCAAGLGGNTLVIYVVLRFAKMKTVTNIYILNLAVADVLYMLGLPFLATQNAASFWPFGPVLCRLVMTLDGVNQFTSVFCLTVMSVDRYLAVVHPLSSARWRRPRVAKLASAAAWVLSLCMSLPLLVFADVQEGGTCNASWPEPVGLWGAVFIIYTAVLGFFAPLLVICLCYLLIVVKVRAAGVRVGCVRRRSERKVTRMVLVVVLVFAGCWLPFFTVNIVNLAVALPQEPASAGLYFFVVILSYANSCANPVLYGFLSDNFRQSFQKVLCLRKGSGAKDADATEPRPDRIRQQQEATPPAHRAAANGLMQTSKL
# [5] = molecular target: Somatostatin receptor type 3 (Homo sapiens, UniProt P32745); assay: Displacement of [125I]-[Leu8, DTrp22, Tyr25]SRIF28 from human sst3 receptor expressed in chinese hamster CCL39 cells by autoradiography; format: cell-based
# Somatostatin receptor type 3, sequence (P32745 whole entry): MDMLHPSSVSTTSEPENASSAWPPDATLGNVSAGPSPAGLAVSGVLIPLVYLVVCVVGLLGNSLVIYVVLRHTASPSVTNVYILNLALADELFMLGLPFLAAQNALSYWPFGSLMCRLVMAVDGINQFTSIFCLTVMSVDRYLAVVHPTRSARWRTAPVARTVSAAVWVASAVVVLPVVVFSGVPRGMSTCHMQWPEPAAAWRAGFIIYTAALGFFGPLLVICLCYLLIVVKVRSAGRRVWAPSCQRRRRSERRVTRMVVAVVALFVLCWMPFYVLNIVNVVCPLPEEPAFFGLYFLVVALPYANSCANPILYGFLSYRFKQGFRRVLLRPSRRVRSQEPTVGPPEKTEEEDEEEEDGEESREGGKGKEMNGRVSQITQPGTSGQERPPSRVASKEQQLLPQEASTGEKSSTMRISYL
# [6] = molecular target: T1, Somatostatin receptor type 2; assay: Agonist activity at T7-tagged human sst2 receptor expressed in HEK293 cells at 100 to 10000 nM; format: functional, cell-based
# Summary of the method: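 Immunofluorescence microscopy internalization in HEK-sst2 cells. Agonist mode: peptides at 100 nM to 10,000 nM. Antagonist mode: 100 nM [Tyr3]-octreotide with 100-fold excess of peptide. Treatment 30 min at 37 °C, 5% CO2 in growth medium, then staining with polyclonal sst2-specific R2-88 antibody; n ≥ 2.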
# Somatostatin receptor type 4, sequence (P31391 whole entry): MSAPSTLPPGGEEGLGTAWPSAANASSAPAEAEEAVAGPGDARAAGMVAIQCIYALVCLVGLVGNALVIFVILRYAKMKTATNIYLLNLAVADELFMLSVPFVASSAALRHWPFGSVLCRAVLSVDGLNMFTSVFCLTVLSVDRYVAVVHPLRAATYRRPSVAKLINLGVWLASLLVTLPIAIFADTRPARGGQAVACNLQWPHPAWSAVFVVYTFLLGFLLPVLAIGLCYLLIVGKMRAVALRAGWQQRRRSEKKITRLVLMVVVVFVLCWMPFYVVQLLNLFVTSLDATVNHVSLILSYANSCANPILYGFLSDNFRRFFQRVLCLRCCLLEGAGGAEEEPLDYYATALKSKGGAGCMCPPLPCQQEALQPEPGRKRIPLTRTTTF
structure (smiles),measurement,setting,value
C[C@@H](O)[C@H](NC(=O)[C@@H]1CCSSCC[C@H](NC(=O)[C@H](N)Cc2ccccc2)C(=O)N[C@@H](Cc2ccccc2)C(=O)N[C@H](Cc2c[nH]c3ccccc23)C(=O)N[C@@H](CCCCN)C(=O)N[C@@H]([C@@H](C)O)C(=O)N1)C(N)=O,IC50,[1],115 nM
same,IC50,[2],4.9 nM
same,IC50,[3],> 1000 nM
same,IC50,[4],109 nM
same,IC50,[5],452 nM
C[C@@H](O)[C@H](NC(=O)[C@@H]1CSSC[C@H](NC(=O)[C@H](N)Cc2ccccc2)C(=O)N[C@@H](Cc2ccccc2)C(=O)N[C@H](Cc2c[nH]c3ccccc23)C(=O)N[C@@H](CCCCN)C(=O)N[C@@H]([C@@H](C)O)C(=O)N1)C(N)=O,IC50,[1],> 1000 nM
same,IC50,[2],1.9 nM
same,IC50,[3],> 1000 nM
same,Activity,[6],Active
same,IC50,[5],39 nM
C[C@@H](O)[C@@H]1NC(=O)[C@H](CCCCN)NC(=O)[C@@H](Cc2c[nH]c3ccccc23)NC(=O)[C@H](Cc2ccc(O)cc2)NC(=O)[C@H](NC(=O)[C@@H](N)Cc2ccc(Cl)cc2)CCSSCC[C@@H](C(=O)N[C@@H](Cc2ccc3ccccc3c2)C(N)=O)NC1=O,IC50,[1],174 nM
same,IC50,[2],267 nM
same,IC50,[3],763 nM
same,IC50,[4],199 nM
same,IC50,[5],359 nM
C[C@@H](O)[C@H](NC(=O)[C@H]1CCSSCC[C@@H](NC(=O)[C@H](N)Cc2ccccc2)C(=O)N[C@@H](Cc2ccccc2)C(=O)N[C@H](Cc2c[nH]c3ccccc23)C(=O)N[C@@H](CCCCN)C(=O)N[C@@H]([C@@H](C)O)C(=O)N1)C(N)=O,Activity,[6],Active
C[C@@H](O)[C@H](NC(=O)[C@@H]1NC(=O)[C@H]([C@@H](C)O)NC(=O)[C@H](CCCCN)NC(=O)[C@@H](Cc2c[nH]c3ccccc23)NC(=O)[C@H](Cc2ccccc2)NC(=O)[C@H](NC(=O)[C@H](N)Cc2ccccc2)SS1)C(N)=O,IC50,[1],214 nM
same,IC50,[2],337 nM
same,IC50,[3],> 1000 nM
same,IC50,[4],> 1000 nM
same,IC50,[5],> 1000 nM

# — ChEMBL document CHEMBL1150261, “Ring size in octreotide amide modulates differently agonist versus antagonist binding affinity and selectivity” (J Med Chem, 2008)
